NR2E3 ag-1 – NR2E3 agonists in two-hybrid cells, primary screen, cell-based, luminescence, CHO-S, Gal4-NCOR/VP16-NR2E3; luciferase; inhibition of corepressor binding, % at 3.98 µM; actives 0.35% (n = 360,000);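 active means inhibition above the mean of all tested compounds plus 3 SD, cut at about 70% in these data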;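 further: higher means lower luciferase signal from less NR2E3 corepressor binding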
Target sequence (Q9Y5X4 whole entry, looked up, the tested form may be a part): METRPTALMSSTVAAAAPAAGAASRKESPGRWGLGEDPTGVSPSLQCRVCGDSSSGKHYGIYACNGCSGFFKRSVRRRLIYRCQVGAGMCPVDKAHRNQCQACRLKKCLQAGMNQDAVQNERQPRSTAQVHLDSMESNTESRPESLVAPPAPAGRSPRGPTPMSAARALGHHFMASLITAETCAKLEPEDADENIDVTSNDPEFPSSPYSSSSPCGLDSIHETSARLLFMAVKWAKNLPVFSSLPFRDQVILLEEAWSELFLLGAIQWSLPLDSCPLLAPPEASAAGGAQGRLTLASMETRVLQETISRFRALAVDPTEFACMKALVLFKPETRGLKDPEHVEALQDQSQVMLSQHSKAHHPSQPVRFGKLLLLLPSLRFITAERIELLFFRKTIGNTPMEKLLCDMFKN
PG9 binder – binders of HIV-1 gp120 antibody PG9, primary screen, biochemical, TR-FRET. TR-FRET gp120-PG9 antibody binding. actives 0.43% (n = 360,000). AID 624416, 2012. inhibition, % at 6.7 µM; in the data active means inhibition above about 8.5%
NR2E3 ag-2 – inhibitors of NR2E3-RetCOR corepressor binding, primary screen, NR2E3 agonist project, biochemical, TR-FRET, GST-NR2E3, biotin-RetCOR. Photoreceptor-specific nuclear receptor (Homo sapiens), Q9Y5X4. 1536-well. inhibition of corepressor binding, % at 4.78 µM. actives 0.12% (n = 320,000). AID 2300, 2010;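 active means percent inhibition above the cutoff of mean plus 3 SD of all tested compounds, set per screening campaign, cut at about 20% in these data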
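system = GST-tagged NR2E3 plus biotinylated RetCOR corepressor | input = 1.35 nM GST-NR2E3 | also added = 7 nM biotin-RetCOR | schedule = 5 h incubation at 4 °C | measured by = TR-FRET with europium anti-GST and streptavidin-D2, 340 nm excitation | read-out = percent loss of FRET ratio relative to control wells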
Rev-erbA mod – modulators of Rev-erb alpha DNA binding, primary screen, biochemical, FITC-DNA, fluorescence polarization, uHTS; AID 1259318, 2017; Rev-erbα–FITC-DNA binding, 90 min; activity, % at 10 µM; actives 0.79% (n = 370,000);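 active means activity above about 14%, limit read from the data; passing the limit was not always enough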
Neddyl block – inhibitors of cullin neddylation, primary screen, biochemical, TR-FRET, uHTS, NAE and Ubc12; calls only at 25 µM; actives 0.58% (n = 360,000); AID 651699, 2012; in the data active means inhibition above about 36%
PG9 binder conf – binders of anti-gp120 antibody PG9, confirmation, biochemical, TR-FRET. shares compounds with PG9 binder. inhibition, % at 6.7 µM. TR-FRET PG9 antibody binding. AID 651571, 2012. actives 90% (n = 1,500); in the data active means inhibition above about 9%
PGV04 Ab binding – binders of control antibody PGV04, counter-screen for PG9 antibody binder project, biochemical, TR-FRET, distinct HIV envelope site; shares compounds with PG9 binder; TR-FRET PGV04 antibody-gp120 binding; inhibition, % at 6.7 µM; actives 95% (n = 1,500); AID 651604, 2012; in the data active means inhibition above about 9.5%
PG9 bind DR – small-molecule binders of antibody PG9, dose response, biochemical, TR-FRET, HIV-1 gp120 antibody; shares compounds with PG9 binder; 95 tested, under 10 active; IC50, µM; AID 651848, 2012; TR-FRET PG9 antibody-gp120 binding inhibition; in the data active means IC50 below about 10 µM
PGV04 binding DR – binders of control antibody PGV04, dose response, counter-screen for PG9 antibody binder project, biochemical, TR-FRET, distinct HIV envelope site | TR-FRET binding to control antibody PGV04 | IC50, µM | shares compounds with PG9 binder | actives 20% (n = 95)
PG126 binding DR – binders of control antibody PG126, dose response, counter-screen for PG9 antibody binder project, biochemical, TR-FRET, distinct HIV envelope site. TR-FRET binding to antibody PG126, counterscreen. actives 20% (n = 95). AID 651939, 2012. IC50, µM. shares compounds with PG9 binder
Large screens that a line does not name were inactive (follow-up assays come after a bar, where shown). This is a sample that favours compounds with a hit; in the whole collection about 2% have one here. Unless noted, no stated cut-off is given here; in the data, active means IC50 below about 9 µM; inactive means the rest.

Cc1cccc(CCNS(=O)(=O)c2ccc3c(c2)oc(=O)n3C)c1	PG9 binder 18 | PG9 binder conf inactive | PGV04 Ab binding inactive
O=C(CSc1nc2ccccc2c(=O)n1Cc1ccc(F)cc1)NCc1cccs1	PG9 binder 16 | PG9 binder conf 16 | PGV04 Ab binding 33
CC(C)C[C@H]1COc2cc(N3CCCC3)ccc2S(=O)(=O)N1C	none (no result: NR2E3 ag-1, PG9 binder, NR2E3 ag-2, Neddyl block)
Cc1ccc(C(=O)Nc2ccc(NC(=O)c3ccccc3Cl)c(C)c2)cc1	PG9 binder 29 (no result: NR2E3 ag-2) | PG9 binder conf 26 | PGV04 Ab binding 39
COc1ccccc1NC(=O)CCCN1C(=O)C2CC=CCC2C1=O (centres undefined)	none
O=C(COC(=O)c1cc2ccccc2oc1=O)Nc1ccc(F)cc1F	PG9 binder 15 | PG9 binder conf 16 | PGV04 Ab binding 48
COC(=O)c1cc(Br)c(=O)n(-c2ccccn2)c1	none
COC(=O)c1ccc(CNC(=O)COC(=O)c2ccc(N(C)C)cc2)cc1	PG9 binder 26 | PG9 binder conf 24 | PGV04 Ab binding 39
O=C(Cn1ccc2ccccc2c1=O)NCC1COc2ccccc2O1 (centres undefined)	PG9 binder 17 | PG9 binder conf 21 | PGV04 Ab binding 27
CCCCn1nnc(NC(=O)c2sc3cc(Cl)ccc3c2Cl)n1	PG9 binder 14 | PG9 binder conf 26 | PGV04 Ab binding 36
CCOC(=O)Nc1nc(C)c(C(=O)c2ccc(Cl)cc2)s1	PG9 binder 10 | PG9 binder conf 17 | PGV04 Ab binding 33
COc1ccc(C(=O)C[n+]2ccc(N(C)C)cc2)cc1	none
CCOC(=O)c1[nH]c2ccc(F)cc2c1NC(=O)c1ccccc1C(=O)O	none (no result: NR2E3 ag-2)
CCCOc1ccc(C2C(C(=O)c3ccc(C)o3)=C(O)C(=O)N2Cc2ccco2)cc1 (centres undefined)	PG9 binder 14 | PG9 binder conf 16 | PGV04 Ab binding 21
CC(C)NC(=O)C1(C)CCCN1C(=O)c1ccccc1Br (centres undefined)	none (no result: NR2E3 ag-2)
c1cnc2c(SCc3ccc(-c4nnco4)cc3)cccc2c1	none
COc1ccc2oc(=O)c(C(=O)NCc3ccc(C)cc3)cc2c1	PG9 binder 8.8 (not shown: Neddyl block) | PG9 binder conf 16 | PGV04 Ab binding 24
O=C(Nc1ccc(Cl)cc1Cl)c1ccc(-c2ccccc2)cc1	PG9 binder 11 | PG9 binder conf 33 | PGV04 Ab binding 49
COc1ccc(NC(=O)C(=O)NCC(c2ccco2)N2CCc3ccccc3C2)cc1OC (centres undefined)	none
Cc1cc(C)c(C(=O)/C=C/C=C/c2ccccc2)c(=O)[nH]1	none
Cc1ccc(S(=O)(=O)Nc2ccc(Nc3nccn4c(-c5cccc(OC(F)(F)F)c5)cnc34)cc2)cc1	none (not shown: NR2E3 ag-2, Neddyl block)
Cc1ccc(C2/C(=C(\O)c3ccc4c(c3)OCCO4)C(=O)C(=O)N2Cc2cccnc2)cc1 (centres undefined)	PG9 binder 27 | PG9 binder conf 38 | PGV04 Ab binding 47
NC(=Nc1nc(-c2ccccn2)cc2ccccc12)c1ccccn1	none (no result: NR2E3 ag-2)
N#Cc1ccc(S(=O)(=O)N2CCCCC2c2cc(C(=O)NCc3cccnc3)no2)cc1 (centres undefined)	none (no result: NR2E3 ag-2)
COC(=O)[C@]1(C#N)CC(=O)N(CC(C)C)[C@@H]1c1ccccc1	none (no result: NR2E3 ag-1, PG9 binder, NR2E3 ag-2, Neddyl block)
NC(=O)c1c(N)[nH]c(C(=O)c2ccccc2)c1-c1ccc2c(c1)OCO2	none (no result: NR2E3 ag-1, NR2E3 ag-2, Neddyl block)
O=C1NC[C@H](CCCCN2C[C@H](Cc3ccc(O)cc3)N(Cc3ccccc3)C(=O)C2=O)N(CCc2ccc(O)cc2)C1=O	none (no result: NR2E3 ag-2)
CCCCn1nnnc1C(c1ccccc1)N1CCN(c2ccc(C)cc2)CC1 (centres undefined)	none (no result: NR2E3 ag-2)
Cc1cc2cc(CNC(=O)Cc3ccc([N+](=O)[O-])cc3)ccc2n1C	PG9 binder 10 | PG9 binder conf 13 | PGV04 Ab binding 21
O=C(COc1ncnc2cc([N+](=O)[O-])ccc12)N(CCc1ccccc1)Cc1ccccc1	PG9 binder 16 | PG9 binder conf 26 | PGV04 Ab binding 41
COc1cccc(CNC(=O)C(C)n2ccc3cc(S(=O)(=O)N4CCCCCC4)ccc32)c1 (centres undefined)	none
CCOC(=O)c1c(C)[nH]sc1=S	PG9 binder 17 (no result: NR2E3 ag-2) | PG9 binder conf 9.3 | PGV04 Ab binding inactive | PG9 bind DR inactive | PGV04 binding DR inactive | PG126 binding DR inactive
CCOc1ccccc1-c1nc(C(N)=O)c2[nH]c(=O)n(-c3ccccc3)c2n1	PG9 binder 19 | PG9 binder conf 28 | PGV04 Ab binding 58
NC(=O)c1nn(-c2ccccc2)nc1NC(=O)Cn1nnc(-c2ccccc2)n1	PG9 binder 8.6 | PG9 binder conf 18 | PGV04 Ab binding 19
CCOC(=O)N1CCN(C(=O)c2ccc3c(=O)n(Cc4ccc(Cl)cc4)c(=S)[nH]c3c2)CC1	none
COc1ccc(CC(=O)Nc2c(C(N)=O)oc3ccccc23)cc1OC	none
COc1cccc(C2C(C(=O)c3cc4ccccc4o3)=C(O)C(=O)N2CCN2CCOCC2)c1 (centres undefined)	PG9 binder 15 | PG9 binder conf 31 | PGV04 Ab binding 54
COc1cccc(-c2nnc(NC(=O)Cc3cccs3)s2)c1	PG9 binder 13 | PG9 binder conf 18 | PGV04 Ab binding 39
O=S(=O)(c1ccccc1)N1CCN(c2cc(-c3ccccc3)nc3ncnn23)CC1	none
CCOc1ccc(Nc2nc3c(C)cccc3cc2C#N)cc1	PG9 binder 12 | PG9 binder conf 15 | PGV04 Ab binding 26
CCC(=O)N1CCCC(C)(C(=O)Nc2ccc(C)c(C)c2)C1 (centres undefined)	none (no result: NR2E3 ag-2)
